Test: phase I trial: safety and tolerability
Format: in vivo, human
Procedure, shortened: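 Fifteen patients were dosed orally twice daily (three per cohort, 100–800 mg). AEs, DLTs, physical exams, vital signs, ECGs and laboratory chemistry, hematology and coagulation were recorded from first dose to end of treatment. AEs were graded by the investigator using NCI CTCAE v4.03. DLTs were assessed in cycle 1 (days 1–28): grade ≥3 or immune-related non-hematologic events, and grade ≥4 hematologic events.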

## NS(=O)(=O)[C@H]1CC[C@](F)(CC[C@H]2c3ccccc3-c3cncn32)CC1 [M4112]
100 mg two times per day (n=3)
  Abdominal distension: 0 (0.0) n (%)
  Abdominal pain: 0 (0.0) n (%)
  Alanine aminotransferase increased: 0 (0.0) n (%)
  Amylase increased: 0 (0.0) n (%)
  Anemia of malignant disease: 0 (0.0) n (%)
  Any AE: 3 (100) n (%)
  Any SAE: 0 n (%)
  Aspartate aminotransferase increased: 0 (0.0) n (%)
  Blood alkaline phosphatase increased: 0 (0.0) n (%)
  Blood creatine phosphokinase increased: 0 (0.0) n (%)
  Blood creatinine increased: 0 (0.0) n (%)
  Cough: 1 (33.3) n (%)
  Decreased appetite: 1 (33.3) n (%)
  Dehydration: 0 (0.0) n (%)
  Diarrhea: 0 (0.0) n (%)
  Dyspepsia: 2 (66.7) n (%)
  Dysphagia: 1 (33.3) n (%)
  Fatigue: 2 (66.7) n (%)
  Fever: 0 (0.0) n (%)
  Gamma-glutamyl transferase increased: 0 (0.0) n (%)
  Hypercalcemia: 0 (0.0) n (%)
  Lipase increased: 0 (0.0) n (%)
  Lymphocyte count decreased: 0 (0.0) n (%)
  Maculopapular rash: 1 (33.3) n (%)
  Nausea: 1 (33.3) n (%)
  Palmar-plantar erythrodysesthesia syndrome: 1 (33.3) n (%)
  Platelet count decreased: 0 (0.0) n (%)
  Tumor pain: 0 (0.0) n (%)
  Vomiting: 2 (66.7) n (%)
200 mg two times per day (n=3)
  Abdominal distension: 0 (0.0) n (%)
  Abdominal pain: 0 (0.0) n (%)
  Alanine aminotransferase increased: 0 (0.0) n (%)
  Amylase increased: 0 (0.0) n (%)
  Anemia of malignant disease: 0 (0.0) n (%)
  Any AE: 3 (100) n (%)
  Any SAE: 0 n (%)
  Aspartate aminotransferase increased: 0 (0.0) n (%)
  Blood alkaline phosphatase increased: 0 (0.0) n (%)
  Blood creatine phosphokinase increased: 1 (33.3) n (%)
  Blood creatinine increased: 0 (0.0) n (%)
  Cough: 1 (33.3) n (%)
  Decreased appetite: 0 (0.0) n (%)
  Dehydration: 1 (33.3) n (%)
  Diarrhea: 1 (33.3) n (%)
  Dyspepsia: 0 (0.0) n (%)
  Dysphagia: 0 (0.0) n (%)
  Fatigue: 0 (0.0) n (%)
  Fever: 1 (33.3) n (%)
  Gamma-glutamyl transferase increased: 0 (0.0) n (%)
  Hypercalcemia: 1 (33.3) n (%)
  Lipase increased: 1 (33.3) n (%)
  Lymphocyte count decreased: 1 (33.3) n (%)
  Maculopapular rash: 0 (0.0) n (%)
  Nausea: 1 (33.3) n (%)
  Palmar-plantar erythrodysesthesia syndrome: 0 (0.0) n (%)
  Platelet count decreased: 1 (33.3) n (%)
  Tumor pain: 0 (0.0) n (%)
  Vomiting: 1 (33.3) n (%)
400 mg two times per day (n=3)
  Abdominal distension: 1 (33.3) n (%)
  Abdominal pain: 1 (33.3) n (%)
  Alanine aminotransferase increased: 1 (33.3) n (%)
  Amylase increased: 1 (33.3) n (%)
  Anemia of malignant disease: 1 (33.3) n (%)
  Any AE: 3 (100) n (%)
  Any SAE: 1 (33.3) n (%)
  Aspartate aminotransferase increased: 0 (0.0) n (%)
  Blood alkaline phosphatase increased: 0 (0.0) n (%)
  Blood creatine phosphokinase increased: 1 (33.3) n (%)
  Blood creatinine increased: 1 (33.3) n (%)
  Cough: 1 (33.3) n (%)
  Decreased appetite: 1 (33.3) n (%)
  Dehydration: 0 (0.0) n (%)
  Diarrhea: 0 (0.0) n (%)
  Dyspepsia: 0 (0.0) n (%)
  Dysphagia: 1 (33.3) n (%)
  Fatigue: 1 (33.3) n (%)
  Fever: 0 (0.0) n (%)
  Gamma-glutamyl transferase increased: 0 (0.0) n (%)
  Hypercalcemia: 1 (33.3) n (%)
  Lipase increased: 0 (0.0) n (%)
  Lymphocyte count decreased: 0 (0.0) n (%)
  Maculopapular rash: 1 (33.3) n (%)
  Nausea: 0 (0.0) n (%)
  Palmar-plantar erythrodysesthesia syndrome: 1 (33.3) n (%)
  Platelet count decreased: 0 (0.0) n (%)
  Tumor pain: 1 (33.3) n (%)
  Vomiting: 0 (0.0) n (%)
600 mg two times per day
  dose reductions due to AEs (one grade 3 diarrhea and one grade 3 rash after the DLT period): Two patients
600 mg two times per day (n=3)
  Abdominal distension: 1 (33.3) n (%)
  Abdominal pain: 1 (33.3) n (%)
  Alanine aminotransferase increased: 0 (0.0) n (%)
  Amylase increased: 1 (33.3) n (%)
  Anemia of malignant disease: 1 (33.3) n (%)
  Any AE: 3 (100) n (%)
  Any SAE: 1 (33.3) n (%)

Reference: publication PMC7449315 (Journal for Immunotherapy of Cancer, 2020)
